Reference: ChEMBL document CHEMBL5042548, “Multiparameter Optimization of Oxidative Phosphorylation Inhibitors for the Treatment of Pancreatic Cancer” (J Med Chem, 2022)
Calls of active or inactive are those of the source. No cut-off for these calls is given here.

Tests used:
[1] = test system: MIA PaCa-2; experiment: Cytotoxicity against human MIA PaCa-2 cells assessed as inhibition of cell growth incubated for overnight in galactose-containing medium followed by compound addition and measured after 3 days by MTT assay; type: functional, cell-based; conditions: MIA PaCa-2, 72 h
How it was run: (§1)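 MIA PaCa-2 3-day MTT in glucose medium (RPMI 1640 + 10% FBS) or galactose medium (glucose-free RPMI + 10 mM galactose + 10% FBS). Galactose wells are seeded at 8000 cells/well. MTT read-out is at 570 nm after DMSO solubilization. IC50 is by nonlinear regression; ≥3 independent experiments.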

[2] = test system: BXPC-3; experiment: Cytotoxicity against human BXPC-3 cells assessed as inhibition of cell growth incubated for overnight in glucose-containing medium followed by compound addition and measured after 7 days by MTT assay; type: functional, cell-based; conditions: BXPC-3, 168 h
How it was run: (§2)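 7-day MTT in glucose medium (RPMI 1640 + 10% FBS). Seeding is 200 cells/well for MIA PaCa-2 and 300 cells/well for BxPC-3, overnight at 37 °C, 5% CO2, before compound. MTT 3 mg/mL is added for 4 h, then DMSO, and absorbance is read at 570 nm. IC50 is by nonlinear regression; ≥3 independent experiments.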

[3] = test system: MIA PaCa-2; experiment: Cytotoxicity against human MIA PaCa-2 cells assessed as inhibition of cell growth incubated for overnight in glucose-containing medium followed by compound addition and measured after 7 days by MTT assay; type: functional, cell-based; conditions: MIA PaCa-2, 168 h; how it was run: as §2
[4] = test system: MIA PaCa-2; experiment: Cytotoxicity against human MIA PaCa-2 cells assessed as inhibition of cell growth incubated for overnight in glucose-containing medium followed by compound addition and measured after 3 days by MTT assay; type: functional, cell-based; conditions: MIA PaCa-2, 72 h; how it was run: as §1
[5] = Metabolic stability in human liver microsomes assessed as half life at 10 uM measured up to 60 mins in presence of NADPH by LC-MS/MS analysis; type: ADME, Microsome; conditions: for t1/2: microsomes, 1 h, 10 µM; for half-life at 10 µM: liver microsomes
[6] = Metabolic stability in mouse liver microsomes assessed as half life at 10 uM measured up to 60 mins in presence of NADPH by LC-MS/MS analysis; type: ADME, Microsome; conditions: for t1/2: microsomes, 1 h, 10 µM; for half-life at 10 µM: liver microsomes
[7] = Inhibition of oxidative phosphorylation in human MIA PaCa-2 cells assessed as reduction in ATP production incubated for 24 hrs in glucose-containing medium by celltiter-glo luminescence cell viability assay; type: functional, cell-based; conditions: MIA PaCa-2, 24 h
How it was run: (§3)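 MIA PaCa-2 cells are seeded at 10000 cells/well in glucose RPMI + 10% FBS or in glucose-free RPMI + 10 mM galactose + 10% FBS. Total ATP is measured by CellTiter-Glo luminescence 24 h after compound. IC50 is by nonlinear regression; ≥3 independent experiments.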

[8] = Inhibition of oxidative phosphorylation in human MIA PaCa-2 cells assessed as reduction in ATP production incubated for 24 hrs in galactose-containing medium by celltiter-glo luminescence cell viability assay; type: functional, cell-based; conditions: MIA PaCa-2, 24 h; how it was run: as §3
[9] = Toxicity in C57BL/6 mouse allografted with mouse Panc02 cells assessed as drug tolerability at 15 mg/kg, ip administered once a day for 28 days; type: organism-based; conditions: in vivo, 672 h, time 28 day
[10] = Toxicity in C57BL/6 mouse allografted with mouse Panc02 cells assessed as body weight loss at 15 mg/kg, ip administered once a day for 28 days and measured twice per week; type: organism-based; conditions: in vivo, 672 h, time 28 day
How it was run: (§4)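 Female C57BL/6 mice, 6-10 weeks old, get 5×10^6 Pan02 cells s.c. in the right flank and are randomized at ~100 mm3 (n = 5/group). Dosing is daily for 28 days. Vehicle is 10% DMSO/50% PG/40% saline, except 15 mg/kg uses 10% DMSO/60% PG/30% saline. Caliper volume (length×width²)/2 and body weight are recorded twice weekly.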

[11] = Toxicity in C57BL/6 mouse allografted with mouse Panc02 cells assessed as drug tolerability at 7.5 mg/kg, ip administered once a day for 28 days; type: organism-based; conditions: in vivo, 672 h, time 28 day
[12] = Toxicity in C57BL/6 mouse allografted with mouse Panc02 cells assessed as body weight loss at 7.5 mg/kg, ip administered once a day for 28 days and measured twice per week; type: organism-based; conditions: in vivo, 672 h, time 28 day; how it was run: as §4
[13] = Toxicity in C57BL/6 mouse allografted with mouse Panc02 cells assessed as body weight loss at 2.5 mg/kg, ip administered once a day for 28 days and measured twice per week; type: organism-based; conditions: in vivo, 672 h, time 28 day; how it was run: as §4
[14] = test system: Panc02; experiment: Antitumor activity against mouse Panc02 cells allografted in C57BL/6 mouse syngeneic model assessed as tumor growth inhibition at 2.5 mg/kg, ip administered once daily for 28 days and measured twice per week; type: functional, organism-based; conditions: time 28.0 day; how it was run: as §4
[15] = Toxicity in C57BL/6 mouse allografted with mouse Panc02 cells assessed as drug tolerability at 2.5 mg/kg, ip administered once a day for 28 days; type: organism-based; conditions: in vivo, 672 h, time 28 day

| Compound | IC50 [1] [µM] | IC50 [2] [µM] | IC50 [3] [µM] | IC50 [4] [µM] | also measured |
| --- | --- | --- | --- | --- | --- |
| CCN(CC)S(=O)(=O)c1ccc(S(=O)(=O)N2CCC[C@@H](C(=O)N[C@@H]3CCOC3)C2)cc1 | 0.1 | 2.27 | 0.75 | > 10 |  |
| CCOC(=O)[C@@H]1CCCN(S(=O)(=O)c2ccc(S(=O)(=O)N(CC)CC)cc2)C1 |  |  |  |  | GI50 ([3]; time 7 day): 0.6 µM |
| CP(C)(=O)c1ccc(S(=O)(=O)N2CCC[C@@H](C(=O)N3CCC(F)(F)CC3)C2)cc1 |  | > 30 | > 30 |  |  |
| CCN(CC)S(=O)(=O)c1ccc(S(=O)(=O)N2CCC[C@@H](C(=O)N3CCC(C(F)(F)F)CC3)C2)cc1 | 0.11 | 0.37 | 0.32 | > 10 |  |
| O=C([C@@H]1CCCN(S(=O)(=O)c2ccc(S(=O)(=O)N3CC[C@H](O)C3)cc2)C1)N1CCC(F)(F)CC1 |  | 0.58 | 0.59 |  |  |
| CCP(=O)(CC)c1ccc(S(=O)(=O)N2CCC[C@@H](C(=O)N3CCC(F)(F)CC3)C2)cc1 |  | > 30 | 21.5 |  |  |
| CCC(CC)S(=O)(=O)c1ccc(S(=O)(=O)N2CCC[C@@H](C(=O)N3CCC(F)(F)CC3)C2)cc1 |  | 0.04 | 0.013 |  | t1/2 [5]: 17.1 min; t1/2 [6]: 8.7 min |
| O=C([C@@H]1CCCN(S(=O)(=O)c2ccc(S(=O)(=O)N3CC[C@@H](O)C3)cc2)C1)N1CCC(F)(F)CC1 | 0.135 | 0.33 | 0.21 | > 3 | half-life at 10 µM [5]: 31 min; IC50 [7]: > 3 µM; IC50 [8]: 0.123 µM; Activity [9]: Non-Toxic; Activity [10]: Non-Toxic; half-life at 10 µM [6]: 26.2 min |
| CCN(CC)S(=O)(=O)c1ccc(S(=O)(=O)N2CCC[C@@H](C(=O)NC3CCOCC3)C2)cc1 | 1.35 | 8.57 | 3.77 | > 10 |  |
| CCN(CC)S(=O)(=O)c1ccc(S(=O)(=O)N2CCC[C@@H](C(=O)N3CCC(C(F)F)CC3)C2)cc1 | 0.14 | 0.45 | 0.42 | > 10 |  |
| CCN(CC)S(=O)(=O)c1ccc(S(=O)(=O)N2CCC[C@@H](C(=O)N3CCC(F)(F)CC3)C2)cc1 | 0.019 | 0.12 | 0.016 | > 10 | half-life at 10 µM [5]: 2.74 min; IC50 [7]: > 3 µM; IC50 [8]: 0.0213 µM; t1/2 [6]: 2.6 min |
| CCN(CC)S(=O)(=O)c1ccc(S(=O)(=O)N2CCC[C@@H](C(=O)N[C@H]3CCOC3)C2)cc1 | 0.29 | 5.27 | 1.67 | > 10 |  |
| CCN(CC)S(=O)(=O)c1ccc(S(=O)(=O)N2CCC[C@@H](C(=O)N3CCC(O)CC3)C2)cc1 | 0.23 | 4.71 | 0.87 | > 10 |  |
| CCN(CC)S(=O)(=O)c1ccc(S(=O)(=O)N2CCC[C@@H](C(=O)N[C@H]3CC[C@@H](OC)CC3)C2)cc1 | 0.59 | 2.15 | 0.96 | > 10 |  |
| CCN(CC)S(=O)(=O)c1ccc(S(=O)(=O)N2CCC[C@@H](C(=O)N3CC[C@H](OC)C3)C2)cc1 | 0.46 | 6.75 | 2.46 | > 10 |  |
| O=C([C@@H]1CCCN(S(=O)(=O)c2ccc(S(=O)(=O)C3COC3)cc2)C1)N1CCC(F)(F)CC1 |  | 0.361 | 0.11 |  |  |
| FC(F)(F)c1ccc(/C=C/c2nc(COc3ccc(CCCCn4ccnn4)cc3)co2)cc1 [MUBRITINIB] |  |  | 0.051 |  |  |
| CCN(CC)S(=O)(=O)c1ccc(S(=O)(=O)N2CCC[C@@H](C(=O)N3CCOCC3)C2)cc1 | 0.16 | 0.79 | 0.35 | > 10 |  |
| CN(C)S(=O)(=O)c1ccc(S(=O)(=O)N2CCC[C@@H](C(=O)N3CCC(F)(F)CC3)C2)cc1 | 0.0724 | 0.56 |  | > 3 | half-life at 10 µM [5]: > 60 min; IC50 [7]: > 3 µM; IC50 [8]: 0.0789 µM; Activity [11]: Non-Toxic; Activity [12]: Non-Toxic; half-life at 10 µM [6]: 32 min |
| CCN(CC)S(=O)(=O)c1ccc(S(=O)(=O)N2CCC[C@@H](C(=O)N3CC[C@@H](OC)C3)C2)cc1 | 1.07 | 11.5 | 3.91 | > 10 |  |
| CCN(CC)S(=O)(=O)c1ccc(S(=O)(=O)N2CCC[C@@H](C(=O)N3CCC(OC)CC3)C2)cc1 | 0.05 | 1.42 | 0.14 | > 10 |  |
| CCN(CC)C(=O)c1ccc(S(=O)(=O)N2CCC[C@@H](C(=O)N3CCC(F)(F)CC3)C2)cc1 |  | 0.24 | 0.07 |  |  |
| CCN(CC)S(=O)(=O)c1ccc(S(=O)(=O)N2CCC[C@@H](C(=O)N3CCC(COC)CC3)C2)cc1 | 0.05 | 1.36 | 0.25 | > 10 |  |
| CCN(CC)S(=O)(=O)c1ccc(S(=O)(=O)N2CCC[C@@H](C(=O)N3CCS(=O)(=O)CC3)C2)cc1 | 0.22 | 4.43 | 0.9 | > 10 |  |
| CC(C)CS(=O)(=O)c1ccc(S(=O)(=O)N2CCC[C@@H](C(=O)N3CCC(F)(F)CC3)C2)cc1 |  | 0.311 | 0.08 |  |  |
| CC(C)NS(=O)(=O)c1ccc(S(=O)(=O)N2CCC[C@@H](C(=O)N3CCC(F)(F)CC3)C2)cc1 |  | 0.47 | 0.35 |  | t1/2 [5]: 19.7 min; t1/2 [6]: 23.1 min |
| O=C([C@@H]1CCCN(S(=O)(=O)c2ccc(S(=O)(=O)C3CCC3)cc2)C1)N1CCC(F)(F)CC1 | 0.0126 | 0.078 | 0.009 | > 3 | half-life at 10 µM [5]: > 60 min; Activity [13]: Non-Toxic; IC50 [7]: > 3 µM; IC50 [8]: 0.0158 µM; Activity [14]: Active; half-life at 10 µM [6]: 44 min; Activity [15]: Non-Toxic |
| CCN(CC)S(=O)(=O)c1ccc(S(=O)(=O)N2CCC[C@@H](C(=O)N[C@H]3CC[C@H](OC)CC3)C2)cc1 | 2.29 | 2 | 1.35 | > 10 |  |
| O=C([C@@H]1CCCN(S(=O)(=O)c2ccc(S(=O)(=O)C3CC3)cc2)C1)N1CCC(F)(F)CC1 |  | 0.129 | 0.026 |  |  |
